The results in this text go back to the RNAGym collection of RNA variant scans (doi:10.1126/science.aae0568).

To fix the notation:
B1: tRNA (parent)
chain: GUUCCGUUGGCGUAAUGGUAACGCGUCUCCCUCCUAAGGAGAAGACUGCGGGUUCGAGUCCCGUACGGAACG

Fewer inactive variants are shown than the library holds. Where only a bound is given, the exact number is not on record here.

Variants of B1 are the subject of the series. Description: yeast fitness relative to wild type (ratio to wild type); higher = fitter; tRNA-Arg(CCU), competitive growth, 37 C, YPD. The gist of the method:
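A pool of Saccharomyces cerevisiae strains, each with a tRNA-Arg(CCU) gene variant at the native genomic locus, was competed in YPD at 37°C for 24 hours across six parallel replicates. The variants had been chemically synthesised at a 3% per-site mutation rate over 69 sites, and gene amplicons before and after competition were read by 100-nucleotide paired-end sequencing. Darwinian fitness relative to wild type rested on changes in genotype frequencies. Genotypes required ≥ 100 starting reads, and estimates < 0.5 were set to 0.5.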
Regarding G12A C27A C29U, the yeast fitness was 0.981.
Take G12A G18C A42U A70G: the yeast fitness worked out at 0.598.
Next, G12C C27A G56C: 0.702.
The result for C11U U54A G58C reads no more than 0.5.
In the case of G12A A15G A65C, the yeast fitness is no more than 0.5.
As for G12C G38A, the yeast fitness was found to be 0.687.
The result for G12C A15G A45G G50C A69C reads no more than 0.5.
Next, G12C A20C G48A: 0.749; C11U U59A: 0.757; G12A C55U: 0.908.
The result for G12C A45U C62G A65G reads 0.604.
With G12C A21U G50C A70C, the yeast fitness is no more than 0.5.
As to G12A A57U, the yeast fitness is 0.668.
With G12A A57G, the yeast fitness came to 0.909.
As for G12A C27U C49U, the yeast fitness amounted to 0.611.
The result for G12A C22G C29G C30U A36U U47C reads 0.571.
As to C11U U54C C61U, the yeast fitness was no more than 0.5.
Regarding G12C C27G G56C, the yeast fitness was no more than 0.5.
Next, G12C G58A C62U A69C: 0.699; G12A G25A A70C: 0.76.
Turning to G12A A15G A69C, the yeast fitness was 0.707.
The result for C11U U19C C31A G50U C62G reads no more than 0.5; that for U13A C29G A43G, no more than 0.5.
Next, G12C C46A G68U: no more than 0.5; U13A C27U G50U: 0.674.
As to C11U U19A C29G, the yeast fitness was 0.704.
As to G12A A36U U54C, the yeast fitness was 0.54.
As to G12C G17C, the yeast fitness is 0.637.
The result for G12C A65U reads 0.735; that for G12A C46U G51A C66U, 0.615; that for G12A C27U C30G G68U, no more than 0.5.
For G12C A20C C31G A65G, the yeast fitness came to 0.527.
With U13A C33U, the yeast fitness came to 0.754.
Regarding U13A, the yeast fitness was determined as 0.993.
As to G12C C24U, the yeast fitness turned out to be 0.651.
Regarding G12A C33G A36C G44A, the yeast fitness is no more than 0.5.
For the variant U13A A15C A45G C55U C61G A69C, the yeast fitness is no more than 0.5.
The result for G12C U32G C33G G68C reads no more than 0.5; that for C11U U13G U19A C22G G25A G48A A69U, no more than 0.5.
Next, G12C C49U A70U: 0.692; G12C A43G C61U: no more than 0.5; U13A C22G G25C C27U C30G C55A: no more than 0.5.
As for U13A A21C U35C G39A A42C A43G C46U A65C, the yeast fitness is 0.55.
On to G12A U47C C49A A57U, for which the yeast fitness worked out at 0.53.
As to G12A A15G A43C A65G, the yeast fitness is no more than 0.5.
With G12A A36C A37C U53G A70C, the yeast fitness was no more than 0.5.
Next, G12A C24A U26A C31A G67A: no more than 0.5.
Next, G12A C61G: 0.605; G12C C30A G48A C55G: 0.607.
Next, G12C U13C A20C C24G G39C G68C: 0.511; U13A C31A G44A A65G A70U: no more than 0.5; U13A A14U C49A: no more than 0.5.
For G12C U26A C33A C34G A69G, the yeast fitness was no more than 0.5.
The result for G12A A15U C24A A45G reads no more than 0.5.
C11U U13G U19A C22G G25A A65C: the yeast fitness is no more than 0.5.
C11U U16A U54C: the yeast fitness was no more than 0.5.
Next, U13A C22G G25C C27U C30G A57C A69U: no more than 0.5; G12A A21G C46A: 0.936.
Next, G12C A45U A70U: 0.564; U13A C30U C55G G58C G67U: no more than 0.5.
Next, G12C C24U C49U C55U G68C: no more than 0.5.
G12A G39C U47A: the yeast fitness was no more than 0.5.
In the case of G12A C27G C34U A43C A57U G58A C62G, the yeast fitness is no more than 0.5.
Turning to G12C U47G C49A A69U, the yeast fitness was no more than 0.5.
Take G12A U35C G41A G51C: the yeast fitness was no more than 0.5.
The result for U13A C27G A45G U64A reads 0.62; that for C11U U19G, 0.962.
In the case of G12A A21C U59A G67A, the yeast fitness was no more than 0.5.
Next, G12C C46U C49G A70U: 0.526.
As for G12C C27G U35A G52A A57G A69U A70U, the yeast fitness was no more than 0.5.
The result for U13A C33U A45C C46G U54C A69U reads no more than 0.5; that for C11U U32C A45C, 0.885; that for G12A A36G U47G G63A A65U, no more than 0.5.
G12C U19A C27G A65C: the yeast fitness is 0.557.
The result for G12A G23A U28G C49U G56C A65U reads 0.526.
For the variant U13A A21G, the yeast fitness came to 1.04.
With G12A U28G C30G C49U U64C, the yeast fitness is no more than 0.5.
The result for C11U U13C C30U A43G reads no more than 0.5; that for G12A A14C C31U, no more than 0.5; that for G12A U13C A15C C46G, no more than 0.5.
Next, G12C G17A C34G A40U A42U G67C: no more than 0.5; C11U U19C G23A G25A C55U: 0.537.
With C11U U19C C27G, the yeast fitness came to 0.66.
Regarding U13A A45C C49A A65U, the yeast fitness is no more than 0.5.
As to G12A G41U, the yeast fitness turned out to be 0.819.
Next, G12A A21C A70U: 0.563.
Next, G12C A20C G58C A70U: no more than 0.5; G12C C22U A40C G52C G67A: no more than 0.5; G12C C22U U54C: 0.683.
The result for C11U U28A G58C A70C reads no more than 0.5; that for U13A A42U G63A, 0.699.
Turning to G12A C24U C61A G67A, the yeast fitness is no more than 0.5.
Turning to U13A A15C C33G C49U A69C, the yeast fitness was no more than 0.5.
On to U13A A14C C22A, for which the yeast fitness was no more than 0.5.
The result for C11U U13C A20C C22G reads no more than 0.5; that for G12A G23A U35G A36G C62U A69G, no more than 0.5; that for G12C U16A A21C, no more than 0.5.
Next, G12A C24U C27A A70U: no more than 0.5; C11U U19G C34U G56A: no more than 0.5; C11U U19C C61G A65C: no more than 0.5.
On to C11U U28A C33G, for which the yeast fitness came to 0.619.
Consider G12A U32G U35A G38C G51C C66U, for which the yeast fitness is no more than 0.5.
As to C11U U35A G38A C61G, the yeast fitness came out at 0.565.
Consider U13A A37G, for which the yeast fitness is 0.714.
Next, G12A C46G: 1; G12A U13A A37G A40G U59A: no more than 0.5.
As for U13A C27U, the yeast fitness is 0.984.
Next, G12A A21G G48A A65U: 0.534; U13A A14U C22A G48C: no more than 0.5.
Next, G12C U59A A69C: no more than 0.5; G12C A43G U54C A69C A70C: no more than 0.5.
With G12A C27G A36U A65U, the yeast fitness is no more than 0.5.
The result for G12A C24A A36U C61U reads 0.618.
Next, U13A A15G G48A G63A A65C: no more than 0.5.
Next, U13A A14C A21C G25A C61A: no more than 0.5.
For the variant C11U U26G U35C G63A A70G, the yeast fitness is no more than 0.5.
In the case of G12C C60A, the yeast fitness was found to be 0.588.
In the case of G12A C33U A36C C62U, the yeast fitness was found to be 0.553.
Turning to U13A A20G A42G C46U, the yeast fitness is no more than 0.5.
The result for G12C U19C reads 0.66.
Next, C11U U47A C60G C62A: no more than 0.5; C11U U28G G51C U64A C66U A69C: no more than 0.5; G12C C31A A40C C62U: no more than 0.5.
For the variant G12A G18A U19C C55U A57C G58C G63A, the yeast fitness was no more than 0.5.
The result for G12A C34G A37G G38A G50A reads no more than 0.5.
Next, G12A G68U: 0.863.
In the case of G12A G68C, the yeast fitness amounted to 0.667.
Next, G12A C62U A70U: 0.695; C11U U64A: 0.71; C11U U64C: 0.879.
The result for G12C C22U U54C C61U reads 0.532.
The result for G12C A43G reads 0.694; that for G12C A43C, 0.825; that for G12C C31U A65C A69U, no more than 0.5.
With G12A A21U, the yeast fitness was determined as 0.729.
Turning to U13A A15G C66U, the yeast fitness came out at 0.644.
Take G12A C22A A36G A37G A57U: the yeast fitness was no more than 0.5.
For the variant G12C C60U A70C, the yeast fitness was no more than 0.5.
Consider G12C U16A C24G G58C C61G, for which the yeast fitness was no more than 0.5.
As to U13A A57C, the yeast fitness came to 0.604.
Next, G12A G38C C49U C62U A69U: 0.973.
On to G12C A42G A70U, for which the yeast fitness turned out to be 0.592.
The result for G12A U13A A65C reads no more than 0.5.
U13A C22U: the yeast fitness came to 0.859.
Turning to G12A C27A C29U A36G, the yeast fitness is no more than 0.5.
The result for G12A U35G G58A G68A reads no more than 0.5.
As for G12A C27A G67C, the yeast fitness was 0.548.
In the case of G12A C30U A45C C60G, the yeast fitness was no more than 0.5.
Turning to G12C C55U C61G, the yeast fitness was no more than 0.5.
As for G12A C24A A45G G50A, the yeast fitness is no more than 0.5.
As to U13A A40U C55U, the yeast fitness came to 0.681.
As to U13A C34A A37G, the yeast fitness is no more than 0.5.
Take G12A G52A G68A: the yeast fitness was no more than 0.5.
With C11U U35A G38A C55G, the yeast fitness was no more than 0.5.
On to G12C C66A, for which the yeast fitness turned out to be 0.676.
Consider G12A A14G A21G C24G U28G, for which the yeast fitness stood at 0.674.
U13A A15G U16G A57G C61A: the yeast fitness is no more than 0.5.
The result for C11U U19G C66A reads 0.54; that for G12C C29G, 0.58; that for G12A G25A C30G G58C C66A, no more than 0.5.
With G12C G25C C66G, the yeast fitness is no more than 0.5.
For U13A C24U C49G, the yeast fitness was no more than 0.5.
Next, G12A G39C C46A: 0.554; U13A C29U A43G U54A U59C C61A: no more than 0.5.
Consider G12C G17A A20U C34A A42C G48A C62U, for which the yeast fitness was no more than 0.5.
In the case of C11U U26C C61G A65C, the yeast fitness was no more than 0.5.
The result for G12A C33U G63A reads no more than 0.5.
